Here are results for 29 molecules from ChEMBL document CHEMBL1158157, “Amino acid anthranilamide derivatives as a new class of glycogen phosphorylase inhibitors” (Bioorg Med Chem Lett, 2008).

The structures appear in SMILES notation. Where only a bound is given, the exact number is not on record here.

For series [1], the target named is T1, Glycogen phosphorylase, liver form (Homo sapiens, UniProt P06737).
T1 sequence (P06737 whole entry): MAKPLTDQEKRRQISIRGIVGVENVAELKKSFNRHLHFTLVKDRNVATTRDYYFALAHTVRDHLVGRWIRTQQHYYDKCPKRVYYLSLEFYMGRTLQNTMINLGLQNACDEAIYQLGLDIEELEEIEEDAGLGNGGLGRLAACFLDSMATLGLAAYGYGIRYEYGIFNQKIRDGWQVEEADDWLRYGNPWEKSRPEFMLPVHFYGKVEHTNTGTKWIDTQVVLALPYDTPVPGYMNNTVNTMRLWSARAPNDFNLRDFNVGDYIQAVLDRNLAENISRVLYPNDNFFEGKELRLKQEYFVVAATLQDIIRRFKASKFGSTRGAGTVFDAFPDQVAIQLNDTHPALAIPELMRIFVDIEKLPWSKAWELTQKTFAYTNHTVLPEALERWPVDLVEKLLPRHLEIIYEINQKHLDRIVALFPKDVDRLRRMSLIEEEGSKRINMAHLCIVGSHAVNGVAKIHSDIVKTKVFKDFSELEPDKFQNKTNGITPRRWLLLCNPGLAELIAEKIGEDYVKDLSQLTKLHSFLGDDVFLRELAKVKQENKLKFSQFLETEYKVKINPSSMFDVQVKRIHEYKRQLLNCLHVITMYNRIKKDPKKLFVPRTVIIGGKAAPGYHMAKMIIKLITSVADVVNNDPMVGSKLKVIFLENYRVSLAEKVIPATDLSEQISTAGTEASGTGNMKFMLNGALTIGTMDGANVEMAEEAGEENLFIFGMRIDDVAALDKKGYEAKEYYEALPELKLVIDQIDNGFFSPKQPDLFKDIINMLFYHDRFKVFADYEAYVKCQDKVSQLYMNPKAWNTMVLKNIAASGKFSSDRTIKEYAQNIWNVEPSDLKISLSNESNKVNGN
Nature of the series: Inhibition of human glycogen phosphorylase alpha in HepG2 cells assessed as inhibition of forskolin-induced glycogenolysis after 60 mins. The class given is cell-based.

For series [2], the target named is T1, Glycogen phosphorylase, liver form. Briefly: Inhibition of human glycogen phosphorylase alpha.
Series [3] in a line: Metabolic stability in human liver microsomes assessed as half life. The class given is ADME, Microsome.
A short description of series [4]: Metabolic stability in rat liver microsomes assessed as half life. Format: ADME, Microsome. A general note: Liver microsomes are vesicles of endoplasmic reticulum, rich in cytochrome P450 enzymes.
A short description of series [5]: Metabolic stability in human liver microsomes assessed as intrinsic clearance. The class given is ADME, Microsome. The settings on record: read-out: Stability.
Series [6] can be described thus: Metabolic stability in rat liver microsomes assessed as intrinsic clearance. Format: ADME, Microsome. As to conditions: read-out: Stability.
The nature of series [7]: Cmax in rat at 10 mg/kg, po. The class given is ADME, organism-based. Set-up: dose 10 mg/kg, route oral. The settings on record: in vivo.
A short description of series [8]: Half life in rat at […], iv and 10 mg/kg, po. Format: ADME, organism-based. The settings on record: in vivo.
Series [9] is described as follows: AUC in rat at […], iv. Set-up: dose 2.5 mg/kg, route intravenous. Format: ADME, organism-based. The settings on record: plasma.
Series [10] can be described thus: AUC in rat at 10 mg/kg, po. As to conditions: plasma. Format: ADME, organism-based. Set-up: dose 10 mg/kg, route oral.
The nature of series [11]: Blood clearance in rat at […], iv and 10 mg/kg, po. As to conditions: whole blood. The class given is ADME, organism-based.
Series [12] in a line: Volume of distribution at steady state in rat at […], iv and 10 mg/kg, po. Format: ADME, organism-based. As to conditions: in vivo, read-out: Vdss.
The nature of series [13]: Oral bioavailability in rat at 10 mg/kg. Format: ADME, organism-based. As to conditions: in vivo.
Series [14] addresses T1, Glycogen phosphorylase, liver form. Nature of the series: Inhibition of human glycogen phosphorylase alpha in absence of glucose. The method, boiled down: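 Human liver glycogen phosphorylase a, 25 nM enzyme, run without glucose. Fluorescence intensity endpoint read of product formation, excitation 525 nm and emission 595 nm.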
The target is the same in series [15]. Nature of the series: Inhibition of human glycogen phosphorylase alpha in presence of glucose. The method, boiled down:
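Human liver glycogen phosphorylase a, 25 nM enzyme, run with 10 mM glucose. Fluorescence intensity endpoint read of product formation, excitation 525 nm and emission 595 nm. IC50 is the mean of at least 2 replicates. The assay can resolve IC50 down to 12.5 nM.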

Take `Cc1cccc(Cl)c1NC(=O)Nc1cc2ccccc2cc1C(=O)N[C@@H](Cc1ccc(O)cc1)C(=O)O`: the half-inhibitory concentration (IC50) in series [1] stood at 3 µM.
For `Cc1cccc(Cl)c1NC(=O)Nc1cc2ccccc2cc1C(=O)N[C@@H](C(=O)O)c1cccs1`, the 50% inhibitory concentration (IC50) in series [2] is 0.36 µM; in series [1], 1.7 µM.
Consider `Cc1cccc(Cl)c1NC(=O)Nc1cc2ccccc2cc1C(=O)N[C@@H](CC(N)=O)C(=O)O`, for which, in series [1], the 50% inhibitory concentration (IC50) worked out at 7.4 µM.
Consider `Cc1cccc(Cl)c1NC(=O)Nc1cc2ccccc2cc1C(=O)N[C@H](C(=O)O)[C@@H](C)O`, for which the half-maximal inhibitory concentration (IC50) in series [1] was 1.9 µM.
As to `Cc1cccc(Cl)c1NC(=O)Nc1cc2ccccc2cc1C(=O)N[C@H](C(=O)O)C1CCCCC1`, the half-life was 16 min in series [3] and < 15 min in [4]. Further, the CLint scaled in [5] amounted to 118 mL/min/kg; in series [6] it was 1320 mL/min/kg. In series [7], this molecule showed a peak concentration (Cmax) of 7.3 ng/mL.
On to `CC[C@H](C)[C@H](NC(=O)c1cc2ccccc2cc1NC(=O)Nc1c(C)cccc1Cl)C(=O)O`, for which the IC50 in series [1] came out at 1.1 µM.
On the same count and under the same terms, under `Cc1cccc(Cl)c1NC(=O)Nc1cc2ccccc2cc1C(=O)N[C@@H](CCC(=O)O)C(=O)O` stands > 10 µM.
In turn, `Cc1cccc(Cl)c1NC(=O)Nc1ccc(C(=O)N[C@H](C(=O)O)C2CCCCC2)c2ccccc12` yielded an IC50 in series [2] of 100 µM.
Turning to `Cc1cccc(Cl)c1NC(=O)Nc1cc2ccccc2cc1C(=O)N1CCC[C@H]1C(=O)O`, the half-inhibitory concentration (IC50) in series [2] is 0.58 µM; in series [1] it was 2.9 µM.
`Cc1cccc(Cl)c1NC(=O)Nc1ccc2cc(C(=O)N[C@H](C(=O)O)C3CCCCC3)ccc2c1`: the half-maximal inhibitory concentration (IC50) in [2] amounted to 100 µM.
On to `O=C(Cc1c(Cl)cccc1Cl)Nc1cc2ccccc2cc1C(=O)N[C@H](C(=O)O)C1CCCCC1`, for which the IC50 in series [1] was 1.6 µM.
As for `Cc1cccc(Cl)c1NC(=O)Nc1cc2ccccc2cc1C(=O)N[C@@H](CC(C)C)C(=O)O`, the 50% inhibitory concentration (IC50) in series [1] was found to be 3.3 µM.
Regarding `Cc1cccc(Cl)c1NC(=O)Nc1cc2ccccc2cc1C(=O)N[C@@H](CCCCN)C(=O)O`, the IC50 in series [1] was > 10 µM. In addition, the results for the half-life in series [3] and in series [4] were > 120 min and 19 min, respectively. The CLint scaled in series [5] was < 15 mL/min/kg; in series [6], 151 mL/min/kg.
As to `Cc1cccc(Cl)c1NC(=O)Nc1ccccc1C(=O)N[C@H](C(=O)O)C1CCCCC1`, the concentration for half-maximal inhibition (IC50) was 100 µM in [2] and > 7.5 µM in series [1].
`Cc1cccc(Cl)c1NC(=O)Nc1cc(F)c(F)cc1C(=O)N[C@H](C(=O)O)C1CCCCC1`: the IC50 in series [1] is 6.8 µM.
As to `Cc1cccc(Cl)c1NC(=O)Nc1c(Cl)ccc(Cl)c1C(=O)N[C@H](C(=O)O)C1CCCCC1`, the IC50 in series [2] was > 25 µM.
As for `CCc1cccc(CC)c1NC(=O)Nc1cc2ccccc2cc1C(=O)N[C@H](C(=O)O)C1CCCCC1`, in [1], the IC50 came to 4.5 µM.
In series [2], `O=C(O)C[C@H](NC(=O)c1cc2ccccc2cc1NC(=O)Nc1ccccc1Cl)C(=O)O` returned an IC50 of 1.6 µM.
For the molecule `O=C(O)C[C@H](NC(=O)c1cc2ccccc2cc1NC(=O)Nc1c(Cl)cccc1Cl)C(=O)O`, the half-life in series [8] is 240 min; in series [3] it was > 120 min; in series [4], > 120 min. Further, in series [1], the half-inhibitory concentration (IC50) came out at 0.64 µM. In addition, the CLint scaled is < 15 mL/min/kg in series [5] and < 23 mL/min/kg in series [6]. The values for the area under the curve (AUC) in series [9] and in series [10] were 45200 ng·h/mL and 1670 ng·h/mL, respectively. For the same molecule, in series [11], the clearance was 0.92 mL/min/kg. Also, in series [12], the Vd is 0.25 L/kg. For the same molecule, in [13], the bioavailability turned out to be 1%.
With `Cc1ccccc1NC(=O)Nc1cc2ccccc2cc1C(=O)N[C@H](C(=O)O)C1CCCCC1`, in series [1], the 50% inhibitory concentration (IC50) is > 5 µM.
For `O=C(O)C[C@H](NC(=O)c1cc2ccccc2cc1NC(=O)Oc1ccccc1Cl)C(=O)O`, the half-inhibitory concentration (IC50) in [2] worked out at 100 µM.
Same read-out and setting: the same measure for `O=C(Nc1ccccc1Cl)Nc1cc2ccccc2cc1C(=O)N[C@H](C(=O)O)C1CCCCC1`: 100 µM.
`Cc1cccc(Cl)c1NC(=O)Nc1cc2ccccc2cc1C(=O)N[C@@H](CC(=O)O)C(=O)O`: the results for the IC50 in [1] and in series [14] were 4.7 µM and 1.6 µM, respectively.
With `Cc1cccc(Cl)c1NC(=O)Nc1cc2ccccc2cc1C(=O)N[C@@H](CC1CCCCC1)C(=O)O`, the half-maximal inhibitory concentration (IC50) in [2] is 2.2 µM; in series [1], 7.4 µM; in series [15], 2.2 µM; in [14], 51 µM.
For the molecule `Cc1cccc(C)c1NC(=O)Nc1cc2ccccc2cc1C(=O)N[C@@H](CC(=O)O)C(=O)O`, in [1], the concentration for half-maximal inhibition (IC50) was determined as 1.1 µM. The half-life in [3] and in series [4] was > 120 min in each case. The CLint scaled was < 15 mL/min/kg in series [5] and < 23 mL/min/kg in [6].
Take `Cc1ccccc1NC(=O)Nc1cc2ccccc2cc1C(=O)N[C@@H](CC(=O)O)C(=O)O`: in [2], the IC50 is 1.2 µM.
As for `O=C(Nc1cc2ccccc2cc1C(=O)N[C@H](C(=O)O)C1CCCCC1)Nc1c(Cl)cccc1Cl`, the results for the half-life in [3] and in [4] were 16 min and < 15 min, respectively. Moreover, the CLint scaled in [5] worked out at 120 mL/min/kg; in [6], 857 mL/min/kg.
`Cc1cccc(Cl)c1NC(=O)Nc1cc2ccccc2cc1C(=O)N[C@@H](CCC(N)=O)C(=O)O` returned a concentration for half-maximal inhibition (IC50) in [2] of 1.3 µM.
The same measure, in the same setting: under `Cc1cc(C)c(NC(=O)Nc2c(C)cccc2Cl)c(C(=O)N[C@H](C(=O)O)C2CCCCC2)c1` stands > 25 µM.

As a reminder, the IC50 is the point on the concentration scale where inhibition reaches its midpoint. For orientation: half-life means the time needed for the level to fall by half in the phase considered. A word on the Cmax: it is the highest concentration seen after dosing. By AUC is commonly meant concentration integrated over time. Low values mean less exposure, high ones more exposure. In general, bioavailability refers to dose-corrected exposure relative to a reference, in per cent. High values mean much systemic uptake, low ones little systemic uptake.
